According to ChEMBL document CHEMBL5576048, “A Second-Generation Oral SARS-CoV-2 Main Protease Inhibitor Clinical Candidate for the Treatment of COVID-19” (J Med Chem, 2024):

Columns and labels:
SARS-CoV-2 [1] = experiment: Antiviral activity against SARS CoV-2 USA_WA1/2020 infected in ACE2 enriched African green monkey Vero E6 cells assessed as reduction in virus-induced cytopathic effect measured after 3 days by celltiter-glo assay; type: functional, organism-based; settings: Severe acute respiratory syndrome coronavirus 2, USA_WA1/2020, Vero C1008, 72 h
[2] = AUC (0 to 24 hrs) in Wistar Hannover rat at 1000 mg/kg, po administered as crystalline MTBE in 10% (v/v) ethanol/10% (v/v) capmul MCM/35% (v/v) PEG400/45% (v/v) Tween 80 formulation by LC-MS/MS analysis; type: ADME, organism-based; settings: in vivo
in vivo [3] = settings: Wistar Hannover, rat, po, 100 mg/kg
[4] = Lipophilicity, log D of compound at pH 7.4 by shake-flask method; type: physicochemical; settings: buffer
[5] = AUC (0 to 24 hrs) in Wistar Hannover rat at 100 mg/kg, po administered as crystalline MTBE in 10% (v/v) ethanol/10% (v/v) capmul MCM/35% (v/v) PEG400/45% (v/v) Tween 80 formulation by LC-MS/MS analysis; type: ADME, organism-based; settings: in vivo
in vivo [6] = settings: Wistar Hannover, rat, po, 10 mg/kg
[7] = Passive permeability across apical to basolateral side in dog RRCK cells incubated for 30 mins; type: ADME, cell-based, Canis lupus familiaris; settings: mdckii-le, 0.5 h
[8] = AUC (0 to 24 hrs) in Wistar Hannover rat at 10 mg/kg, po administered as crystalline MTBE in 10% (v/v) ethanol/10% (v/v) capmul MCM/35% (v/v) PEG400/45% (v/v) Tween 80 formulation by LC-MS/MS analysis; type: ADME, organism-based; settings: in vivo
[9] = AUC (0 to 24 hrs) in Wistar Hannover rat at 100 mg/kg, po administered as crystalline anhydrous form in 2% (v/v) Tween 80/98% 0.5% (w/v) methyl cellulose in water formulation by LC-MS/MS analysis; type: ADME, organism-based; settings: in vivo
Procedure, shortened: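 Single high oral dose of 100 mg/kg in male Wistar–Han rats in the fed state, given as crystalline suspension in 2% (v/v) Tween 80 in 0.5% (w/v) methylcellulose in water. Parameters were derived from plasma concentration–time data and reported as mean ± S.D. (n = 3) or mean and individual values (n = 2).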

in vivo [10] = settings: Wistar Hannover, rat, po, 1000 mg/kg
in vivo [11] = settings: Wistar Hannover, rat, po, 100 mg/kg; remark: listed apart in the source
in vivo [12] = settings: Wistar Hannover, rat, po, 1000 mg/kg; remark: listed apart in the source
[13] = Metabolic stability in human liver microsome assessed as apparent intrinsic clearance in presence of NADPH incubated for 40 mins by LS-MS/MS analysis; type: ADME; settings: microsomes
[14] = target: Replicase polyprotein 1ab (Severe acute respiratory syndrome coronavirus 2, UniProt P0DTD1); experiment: Inhibition of SARS-Cov-2 MPro assessed as inhibition constant by FRET assay
[15] = Cmax in Wistar Hannover rat at 10 mg/kg, po administered as ASD form in 2% Tween 80 (v/v) in 0.5% (w/v) methyl cellulose in water formulation by LC-MS/MS analysis; type: ADME, organism-based; settings: in vivo
Procedure, shortened: (§1)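 Parameters come from plasma concentration–time data as mean and individual values (n = 2); exposure for this form was reported as AUC0–∞. Oral F is referenced to a 1 mg/kg i.v. dose.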

[16] = Clearance in Wistar Hannover rat at 1 mg/kg, iv by LC-MS/MS analysis; type: ADME, organism-based; settings: in vivo
[17] = AUC (0 to 24 hrs) in Wistar Hannover rat at 1 mg/kg, iv by LC-MS/MS analysis; type: ADME, organism-based; settings: in vivo
[18] = Renal clerance in Wistar Hannover rat at 1 mg/kg, iv by LC-MS/MS analysis; type: ADME, organism-based; settings: in vivo
[19] = Volume of distribution at steady state in Wistar Hannover rat at 1 mg/kg, iv by LC-MS/MS analysis; type: ADME, organism-based; settings: in vivo, read-out: Vdss
[20] = Cmax in Wistar Hannover rat at 10 mg/kg, po by LC-MS/MS analysis; type: ADME, organism-based; settings: in vivo
Procedure, shortened: (§2)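 Male Wistar–Han rats in the fed state were dosed orally at 10 mg/kg, as amorphous solid in solution or crystalline solid in suspension, in 2% (v/v) Tween 80 in 0.5% (w/v) methyl cellulose in water. Parameters were calculated from plasma concentration–time data; mean and individual values given (n = 2). Oral F is set against a 1 mg/kg i.v. dose.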

[21] = Oral bioavailability in Wistar Hannover rat at 10 mg/kg by LC-MS/MS analysis; type: ADME, organism-based; settings: in vivo; procedure, shortened: as §2
[22] = AUC (0 to 24 hrs) in Wistar Hannover rat at 10 mg/kg, po by LC-MS/MS analysis; type: ADME, organism-based; settings: in vivo; procedure, shortened: as §2
[23] = AUC (0 to 24 hrs) in Wistar Hannover rat at 10 mg/kg, po administered as ASD form in 2% Tween 80 (v/v) in 0.5% (w/v) methyl cellulose in water formulation by LC-MS/MS analysis; type: ADME, organism-based; settings: in vivo
[24] = Tmax in Wistar Hannover rat at 10 mg/kg, po administered as ASD form in 2% Tween 80 (v/v) in 0.5% (w/v) methyl cellulose in water formulation by LC-MS/MS analysis; type: ADME, organism-based; settings: in vivo; procedure, shortened: as §1
[25] = Oral bioavailability in Wistar Hannover rat at 10 mg/kg administered as ASD form in 2% Tween 80 (v/v) in 0.5% (w/v) methyl cellulose in water formulation by LC-MS/MS analysis; type: ADME, organism-based; settings: in vivo; procedure, shortened: as §1
[26] = Half life in Wistar Hannover rat at 1 mg/kg, iv by LC-MS/MS analysis; type: ADME, organism-based; settings: in vivo
[27] = Tmax in Wistar Hannover rat at 10 mg/kg, po by LC-MS/MS analysis; type: ADME, organism-based; settings: in vivo; procedure, shortened: as §2
SARS-CoV-2 [28] = experiment: Antiviral activity against SARS CoV-2 infected in African green monkey Vero E6 cells; type: functional, organism-based; settings: Severe acute respiratory syndrome coronavirus 2, Vero C1008
[29] = Oral bioavailability in Wistar Hannover rat at 10 mg/kg administered as crystalline form in 2% Tween 80 (v/v) in 0.5% (w/v) methyl cellulose in water formulation by LC-MS/MS analysis; type: ADME, organism-based; settings: in vivo; procedure, shortened: as §2
[30] = Tmax in Wistar Hannover rat at 10 mg/kg, po administered as crystalline form in 2% Tween 80 (v/v) in 0.5% (w/v) methyl cellulose in water formulation by LC-MS/MS analysis; type: ADME, organism-based; settings: in vivo; procedure, shortened: as §2
[31] = AUC (0 to 24 hrs) in Wistar Hannover rat at 10 mg/kg, po administered as crystalline form in 2% Tween 80 (v/v) in 0.5% (w/v) methyl cellulose in water formulation by LC-MS/MS analysis; type: ADME, organism-based; settings: in vivo; procedure, shortened: as §2
[32] = Cmax in Wistar Hannover rat at 10 mg/kg, po administered as crystalline form in 2% Tween 80 (v/v) in 0.5% (w/v) methyl cellulose in water formulation by LC-MS/MS analysis; type: ADME, organism-based; settings: in vivo; procedure, shortened: as §2

| SMILES | EC50 (SARS-CoV-2 [1]) [µM] | logD [4] | permeability [7] | CLH(app) [13] [µL/min/mg] | Ki [14] [µM] | also measured |
| --- | --- | --- | --- | --- | --- | --- |
| CC(C)(C)[C@H](NC(=O)C(F)(F)F)C(=O)N1C[C@H]2[C@@H]([C@H]1C(=O)N[C@H](C#N)C[C@@H]1CCNC1=O)C2(C)C | 0.0814 | 1.9 | 1.03 10^-6 cm/s |  |  | AUC(0-t) [2]: 746 µg·h/mL; Tmax (in vivo [3]): 84 min; AUC(0-t) [5]: 68.3 µg·h/mL; Tmax (in vivo [6]): 90 min; AUC(0-t) [8]: 3.19 µg·h/mL; AUC(0-t) [9]: 18 µg·h/mL; Cmax (in vivo [10]): 88.3 µg/mL; Tmax (in vivo [11]): 45 min; Tmax (in vivo [12]): 60 min |
| CNC(=O)N[C@H](C(=O)N1C[C@H]2[C@@H]([C@H]1C(=O)N[C@H](C#N)C[C@@H]1CCNC1=O)C2(C)C)C(C)(C)C |  | 0.77 | 0.62 10^-6 cm/s | < 7.12 |  |  |
| COC(=O)N[C@H](C(=O)N1C[C@H]2[C@@H]([C@H]1C(=O)N[C@H](C#N)C[C@@H]1CCNC1=O)C2(C)C)C(C)(C)C |  | 1.2 | 0.61 10^-6 cm/s | 8.1 |  |  |
| CC(C)(C)[C@H](NC(=O)C(F)(F)F)C(=O)N1C[C@H](C(F)(F)F)C[C@H]1C(=O)N[C@H](C#N)C[C@@H]1CCNC1=O | 0.0655 | 1.4 | 0.71 10^-6 cm/s | 13 | 0.00446 |  |
| COC(=O)N[C@H](C(=O)N1C[C@H](C(F)(F)F)C[C@H]1C(=O)N[C@H](C#N)C[C@@H]1CCCNC1=O)C(C)C | 0.0789 | 0.7 | 0.63 10^-6 cm/s | < 7.12 | 0.00113 | Cmax [15]: 0.177 µg/mL; clearance [16]: 2.14 L/h/kg; AUC(0-t) [17]: 0.467 µg·h/mL; CL renal [18]: 0.456 L/h/kg; Vd [19]: 0.55 L/kg; Cmax [20]: 0.31 µg/mL; bioavailability [21]: 7.7%; AUC(0-t) [22]: 0.359 µg·h/mL; AUC(0-t) [23]: 0.38 µg·h/mL; Tmax [24]: 22.8 min; bioavailability [25]: 8.1%; half-life [26]: 114 min; Tmax [27]: 22.8 min |
| COC(=O)N[C@H](C(=O)N1C[C@H](OC(F)F)C[C@H]1C(=O)N[C@H](C#N)C[C@@H]1CCNC1=O)C(C)(C)C | 0.45 | 0.6 | 0.76 10^-6 cm/s | < 7.12 | 0.00388 |  |
| COC(=O)N[C@H](C(=O)N1C[C@H](C(F)(F)F)C[C@H]1C(=O)N[C@H](C#N)C[C@@H]1CC(O)NC1=O)C(C)(C)C (stereo not given in full) |  |  |  |  | 0.013 | EC50 (SARS-CoV-2 [28]): 1.65 µM |
| COC(=O)N[C@H](C(=O)N1C[C@H](OC(F)(F)F)C[C@H]1C(=O)N[C@H](C#N)C[C@@H]1CCNC1=O)C(C)(C)C | 0.141 | 1 | 2.05 10^-6 cm/s | < 7.12 | 0.00063 | clearance [16]: 1.52 L/h/kg; AUC(0-t) [17]: 0.65 µg·h/mL; CL renal [18]: 0.486 L/h/kg; Vd [19]: 0.87 L/kg; Cmax [20]: 0.358 µg/mL; bioavailability [21]: 8.6%; AUC(0-t) [22]: 0.559 µg·h/mL; half-life [26]: 360 min; Tmax [27]: 15 min |
| COC(=O)N[C@H](C(=O)N1C[C@H](C(F)(F)F)C[C@H]1C(=O)N[C@H](C#N)C[C@@H]1CCCNC1=O)C(C)(C)C | 0.0462 | 1.2 | 0.4 10^-6 cm/s | 9.5 | 0.00017 |  |
| CC(C)(C)[C@H](NC(=O)C(F)(F)F)C(=O)N1C[C@H](OC(F)(F)F)C[C@H]1C(=O)N[C@H](C#N)C[C@@H]1CCNC1=O | 0.0809 | 1.7 | 1.12 10^-6 cm/s | < 9.42 | 0.00071 |  |
| COC(=O)N[C@H](C(=O)N1C[C@H](C(F)(F)F)C[C@H]1C(=O)N[C@H](C#N)C[C@@H]1CCNC1=O)C(C)C | 0.488 | 0.9 | 0.5 10^-6 cm/s | < 7.12 | 0.0133 |  |
| CC(C)(C)[C@H](NC(=O)C(F)(F)F)C(=O)N1C[C@H](OC(F)F)C[C@H]1C(=O)N[C@H](C#N)C[C@@H]1CCNC1=O | 0.193 | 1.2 | 1.25 10^-6 cm/s | < 7.12 | 0.00283 | Cmax [15]: 0.0928 µg/mL; clearance [16]: 1.99 L/h/kg; bioavailability [29]: 11.9%; AUC(0-t) [17]: 0.502 µg·h/mL; CL renal [18]: 0.27 L/h/kg; Tmax [30]: 30 min; Vd [19]: 1.05 L/kg; AUC(0-t) [31]: 0.599 µg·h/mL; Cmax [32]: 0.272 µg/mL; AUC(0-t) [23]: 0.212 µg·h/mL; Tmax [24]: 45 min; bioavailability [25]: 4.2%; half-life [26]: 306 min |
